From ChEMBL document CHEMBL1146084, “Discovery of orally efficacious melanin-concentrating hormone receptor-1 antagonists as antiobesity agents. Synthesis, SAR, and biological evaluation of bicyclo[3.1.0]hexyl ureas” (J Med Chem, 2006)
Values belong to the compound of their own block, whether it stands above or below them. The source made the active and inactive calls. No cut-off for these calls is given here.

Assays:
Rattus norvegicus [1] = assay: AUC (0-6h) in rat at 10 mg/kg, po; format: ADME, organism-based, Plasma; design: time < 6 hr, dose 10 mg/kg, route oral; conditions: in vivo, 6 h
Mus musculus [2] = assay: Reduction of cumulative food intake in C57BL/6N DIO mouse relative to control after 5 days at 30 mg/kg, po; format: functional
Procedure, shortened: (§1)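 DIO male C57Bl/6NCrl:BR mice (45%-fat diet, individually housed), acclimated to vehicle dosing, given compound orally once daily in 20% HPβCD for 5 or 28 days, n = 11/group. Body weight (to 0.1 g) and food intake from preweighed 3-3.5 g pellets (to 0.01 g) recorded daily; cumulative intake and % weight change at endpoint versus vehicle, ± SEM.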

Mus musculus [3] = assay: Change in body weight of C57BL/6N DIO mouse relative to control after 5 days at 10 mg/kg, po; format: functional; procedure, shortened: as §1
Mus musculus [4] = assay: Change in body weight of C57BL/6N DIO mouse relative to control after 5 days at 30 mg/kg, po; format: functional; procedure, shortened: as §1
Mus musculus [5] = assay: Reduction of cumulative food intake in C57BL/6N DIO mouse relative to control after 28 days at 10 mg/kg, po; format: functional; procedure, shortened: as §1
Mus musculus [6] = assay: Reduction of cumulative food intake in C57BL/6N DIO mouse relative to control after 28 days at 30 mg/kg, po; format: functional; procedure, shortened: as §1
Mus musculus [7] = assay: Change in body weight of C57BL/6N DIO mouse relative to control after 28 days at 10 mg/kg, po; format: functional; procedure, shortened: as §1
Mus musculus [8] = assay: Change in body weight of C57BL/6N DIO mouse relative to control after 28 days at 30 mg/kg, po; format: functional; procedure, shortened: as §1
[9] = molecular target: T1, Melanin-concentrating hormone receptor 1 (Homo sapiens, UniProt Q99705); assay: Displacement of [125I]MCH from human MCHR1 expressed in CHO cell; format: cell-based
[10] = molecular target: T1, Melanin-concentrating hormone receptor 1; assay: Inhibition of MCH-mediated calcium influx in CHO cells expressing human MCHR1 by FLIPR assay; format: functional, cell-based
Procedure, shortened: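 After two washes, treated with vehicle (buffer, 2% DMSO) or compound, then stimulated with 30 nM MCH; intracellular Ca²⁺ change read by FLIPR.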

Rattus norvegicus [11] = assay: (§2) AUC (0-24h) in rat at 10 mg/kg, po; format: ADME, organism-based, Plasma; design: time < 24 hr, dose 10 mg/kg, route oral; conditions: in vivo, 24 h
[12] = molecular target: Melanin-concentrating hormone receptor 1 (Mus musculus) (UniProt Q8JZL2); assay: Receptor occupancy ex vivo by displacement of [125I]S36057 binding from MCHR1 in C57BL/6N mouse brain after 6 hrs at 30 mg/kg, po; format: functional, organism-based; design: dose 30 mg/kg
Procedure, shortened: (§3)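 Male C57Bl/6NCrl:BR mice given vehicle (HPβCD) or compound orally; killed by CO2 at 6 or 24 h post-dose (chronic studies: 24 h after last daily dose, n = 3/group). 16 µm frozen caudate putamen sections incubated 30 min at room temperature with 700 pM [125I]-S36057 in MCH-R1 binding buffer; 1 µM MCH defines nonspecific binding. Phosphorimager quantitation; % inhibition versus vehicle.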

Mus musculus [13] = assay: Reduction of food intake in orally dosed C57BL/6N DIO mouse after 24 hrs at 30 mg/kg relative to control; format: functional
Procedure, shortened: (§4)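 Male C57Bl/6NCrl:BR mice made obese on a 45%-fat diet, individually housed, 12 h light/dark, 22 °C; acclimated to oral 20% hydroxypropyl-β-cyclodextrin vehicle for 2-3 days. Single oral 30 mg/kg dose in 20% HPβCD; food intake weighed to 0.01 g at 2, 6 and 24 h, expressed as % of vehicle ± SEM.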

[14] = molecular target: Melanin-concentrating hormone receptor 1 (Mus musculus) (UniProt Q8JZL2); assay: Receptor occupancy ex vivo by displacement of [125I]S36057 binding from MCHR1 in C57BL/6N mouse brain after 24 hrs at 30 mg/kg, po; format: functional, organism-based; design: dose 30 mg/kg; procedure, shortened: as §3
Mus musculus [15] = assay: Reduction of food intake in orally dosed C57BL/6N DIO mouse after 2 hrs at 30 mg/kg relative to control; format: functional; conditions: route oral; procedure, shortened: as §4
Mus musculus [16] = assay: Reduction of food intake in orally dosed C57BL/6N DIO mouse after 6 hrs at 30 mg/kg relative to control; format: functional; conditions: route oral; procedure, shortened: as §4
[17] = Half life in rat at 10 mg/kg, iv; format: ADME, organism-based; design: dose 10 mg/kg, route intravenous; conditions: in vivo
Rattus norvegicus [18] = assay: Volume of distribution in rat at 10 mg/kg, iv or po; format: ADME, organism-based; design: dose 10 mg/kg, route oral; conditions: in vivo
Rattus norvegicus [19] = assay: Bioavailability in rat at 10 mg/kg, iv or po; format: ADME, organism-based; conditions: in vivo
Mus musculus [20] = assay: Reduction of cumulative food intake in C57BL/6N DIO mouse relative to control after 5 days at 10 mg/kg, po; format: functional; procedure, shortened: as §1
[21] = molecular target: Melanin-concentrating hormone receptor 1 (Mus musculus) (UniProt Q8JZL2); conditions: C57BL/6N, Brain, 10 mg/kg
[22] = as §2; format: ADME, organism-based, Plasma; design: time < 24 hr, dose 10 mg/kg, route oral; conditions: plasma
[23] = Ratio of drug level in brain against plasma in rat after 6 hrs at 10 mg/kg, po; format: ADME, organism-based; design: dose 10 mg/kg, route oral

Melanin-concentrating hormone receptor 1 (Mus musculus), sequence (Q8JZL2 whole entry): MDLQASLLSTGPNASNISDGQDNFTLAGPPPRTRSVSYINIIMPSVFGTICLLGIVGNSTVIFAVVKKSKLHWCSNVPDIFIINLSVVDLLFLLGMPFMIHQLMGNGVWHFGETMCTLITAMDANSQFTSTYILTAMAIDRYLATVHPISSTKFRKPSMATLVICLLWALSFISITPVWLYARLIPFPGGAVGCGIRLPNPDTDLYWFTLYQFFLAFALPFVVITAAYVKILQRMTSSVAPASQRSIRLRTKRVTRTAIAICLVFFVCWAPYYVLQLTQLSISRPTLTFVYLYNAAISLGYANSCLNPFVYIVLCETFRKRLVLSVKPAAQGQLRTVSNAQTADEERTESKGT
T1 sequence (Q99705 whole entry): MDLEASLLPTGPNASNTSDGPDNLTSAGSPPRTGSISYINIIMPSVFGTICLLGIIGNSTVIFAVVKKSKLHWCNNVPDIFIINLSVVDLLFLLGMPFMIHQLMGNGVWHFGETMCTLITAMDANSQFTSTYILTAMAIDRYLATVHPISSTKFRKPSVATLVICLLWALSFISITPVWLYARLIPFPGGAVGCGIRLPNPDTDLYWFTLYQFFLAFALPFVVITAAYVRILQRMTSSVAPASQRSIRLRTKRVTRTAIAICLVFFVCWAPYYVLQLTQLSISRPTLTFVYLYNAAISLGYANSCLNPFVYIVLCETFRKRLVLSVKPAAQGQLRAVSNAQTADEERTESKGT

- AUC (Rattus norvegicus [1]): 642 ng·h/mL
- Ki [9]: 2.7 nM
- Kb [10]: 1.9 nM
- AUC (Rattus norvegicus [11]): 3.9 µM·h
- Activity [12]: 99%
- Activity [14]: 58%
- half-life [17]: 240 min
- Vdss (Rattus norvegicus [18]): 5.6 L/kg
- F (Rattus norvegicus [19]): 27%
- inhibition [21]: > 65%
SMILES: CN1CCN(CCCN(C(=O)Nc2ccc(F)c(C(F)(F)F)c2)[C@@H]2CC[C@]3(c4ccc(C#N)cc4)C[C@H]23)CC1 (relative stereo)
- Activity (Mus musculus [2]): 11.7 g
- Activity (Mus musculus [3]): -2.26%
- Activity (Mus musculus [4]): -6.04%
- Activity (Mus musculus [5]): 87 g
- Activity (Mus musculus [6]): 79.4 g
- Activity (Mus musculus [7]): -1.48%
- Activity (Mus musculus [8]): -9.83%
- Food intake (% of vehicle control) (Mus musculus [13]; route oral): 78.1%
- Food intake (% of vehicle) (Mus musculus [15]): 77.3%
- Food intake (% of vehicle control) (Mus musculus [16]): 76%
- Activity (Mus musculus [20]): 14.9 g

- AUC(0-t) at 24 h [22]: 14 µM·h
- Kp at 6 h [23]: 0.7
- Activity [12]: 58%
SMILES: N#Cc1cccc([C@]23CC[C@@H](N(CCN4CC[C@@H](O)C4)C(=O)Nc4ccc(F)c(Cl)c4)C[C@H]2C3)c1
- Activity (Mus musculus [13]): inactive

- Ki [9]: 15.1 nM
- Kb [10]: 11 nM
- AUC(0-t) at 24 h [22]: 16.4 µM·h
- Kp at 6 h [23]: 1.1
- Activity [12]: 73%
SMILES: N#Cc1cccc([C@]23CC[C@@H](N(CCN4CC[C@H](O)C4)C(=O)Nc4ccc(F)c(C(F)(F)F)c4)C[C@H]2C3)c1
- Activity (Mus musculus [13]): Active
